Reference: ChEMBL document CHEMBL4706486, “Usnic acid derivatives as tau-aggregation and neuroinflammation inhibitors” (Eur J Med Chem, 2020)
Calls of active or inactive are those of the source. The calls are words filed in the database; no cut-off is given here.

How the values were obtained:
Homo sapiens [1] = species: Homo sapiens; assay: Inhibition of acetyl-PHF6 amide self-aggregation (unknown origin) in pH 7.4 phosphate buffer at 10 uM and 25 degreeC measured every 1 min for 120 mins under shaking condition by ThT fluorescence assay relative to control
Outline: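 AcPHF6 dissolved in HFIP, dried overnight, 1 mM water stock used at once. Final 100 μM peptide, 20 μM ThT, 10 μM compound (≤0.1% DMSO) in 50 mM phosphate buffer pH 7.4, 25 °C. Ex 440/em 490 nm read each minute for 120 min, 10 s shaking (400 rpm) before each read. Inhibition from mean signal at 50–60 min; ≥3 wells; mean ± SD of three experiments; DMSO negative control.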

BV-2 = assay: Cytotoxicity against mouse BV-2 cells at 20 uM measured after 24 hrs by MTT assay; type: cell-based; settings: bv-2, 24 h
Outline: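 Cells in high-glucose DMEM with 10% FBS, 5% CO₂, 37 °C, seeded 3000–5000/well, exposed to compound 24 h. MTT (0.5 mg/mL) 4 h, formazan dissolved in DMSO, absorbance 570 nm (reference 630 nm). Viability as percent of untreated control; mean ± SD, three independent experiments.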

Homo sapiens [2] = species: Homo sapiens; assay: Inhibition of acetyl-PHF6 amide self-aggregation (unknown origin) in pH 7.4 phosphate buffer assessed as absence of fibrillar material at 20 uM and 25 degreeC measured after 10 mins by phosphotungstic acid staining based TEM analysis
Homo sapiens [3] = species: Homo sapiens; assay: Inhibition of acetyl-PHF6 amide self-aggregation (unknown origin) in pH 7.4 phosphate buffer assessed as decrease in absorbance intensity at 10 uM and 25 degreeC measured immediately after 10 sec vibration per minute for 120 mins under shaking condition by circular dichroism spectroscopy
Outline: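 Fresh samples of 100 μM AcPHF6 with 10 μM compound (≤0.1% DMSO) in 50 mM phosphate buffer pH 7.4. 10 s vibration per minute at 25 °C over 120 min. Spectra 260–200 nm, 1 mm quartz cell, 1 nm bandwidth, 50 nm/min scan. Solvent and compound contributions subtracted, converted to Δε per residue, Savitzky-Golay smoothed.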

inhibition (Homo sapiens [1]) | SMILES | also measured
inactive | CC(=O)c1c(O)c(C)c(O)c2c1OC1=CC(=O)/C(=C(/C)N)C(=O)[C@@]12C | 
22.5% | CC(=O)c1c(O)c(C)c(O)c2c1OC1=Cc3[nH]nc(C)c3C(=O)[C@@]12C | 
38% | CC(=O)c1c(O)c(C)c(O)c2c1OC1=Cc3c(c(C)nn3-c3cnccn3)C(=O)[C@@]12C | 
20.1% | CC(=O)c1c(O)c(C)c(O)c2c1OC1=Cc3c(c(C)nn3-c3ccc(C#N)cc3)C(=O)[C@@]12C | 
22% | CC(=O)c1c(O)c(C)c(O)c2c1OC1=CC(=O)/C(=C(/C)Nc3cc(Cl)ccc3O)C(=O)[C@@]12C | 
46.4% | CC(=O)c1c(O)c(C)c(O)c2c1OC1=CC(=O)/C(=C(/C)Nc3ccc(N)cn3)C(=O)[C@@]12C | 
30.3% | CC(=O)c1c(O)c(C)c(O)c2c1OC1=Cc3c(c(C)nn3-c3cccc(F)c3)C(=O)[C@@]12C | 
29.8% | CC(=O)c1c(O)c(C)c(O)c2c1OC1=CC(=O)/C(=C(/C)Nc3ccc4scnc4c3)C(=O)[C@@]12C | 
27.6% | CC(=O)c1c(O)c(C)c(O)c2c1OC1=CC(=O)/C(=C(/C)Nc3ccc(C(=O)O)c(O)c3)C(=O)[C@@]12C | 
5.4% | COc1cc(N/C(C)=C2\C(=O)C=C3Oc4c(C(C)=O)c(O)c(C)c(O)c4[C@@]3(C)C2=O)cc(OC)c1OC | 
inactive | COc1ccc(S(=O)(=O)n2nc(C)c3c2C=C2Oc4c(C(C)=O)c(O)c(C)c(O)c4[C@@]2(C)C3=O)cc1 | 
inactive | CC(=O)c1c(O)c(C)c(O)c2c1OC1=CC(=O)/C(=C(/C)Nc3cccc4cccnc34)C(=O)[C@@]12C | 
inactive | CC(=O)C1=C([O-])C=C2Oc3c(C(C)=O)c(O)c(C)c(O)c3[C@]2(C)C1=O.[Na+] | Activity (BV-2): Toxic
12.2% | CC(=O)c1c(O)c(C)c(O)c2c1OC1=Cc3c(c(C)nn3-c3nc4ccccc4[nH]3)C(=O)[C@@]12C | 
12.7% | CC(=O)c1c(O)c(C)c(O)c2c1OC1=CC(=O)/C(=C(/C)Nc3cc(C)ccc3O)C(=O)[C@@]12C | 
48.2% | CC(=O)c1c(O)c(C)c(O)c2c1OC1=CC(=O)/C(=C(/C)Nc3ccc(N4CCN(C)CC4)cc3)C(=O)[C@@]12C | 
inactive | CC(=O)c1c(O)c(C)c(O)c2c1OC1=CC(=O)/C(=C(/C)Nc3c(C)cc(O)cc3C)C(=O)[C@@]12C | 
48% | CC(=O)c1c(O)c(C)c(O)c2c1OC1=CC(=O)/C(=C(/C)Nc3ncccc3O)C(=O)[C@@]12C | 
inactive | CC(=O)c1c(O)c(C)c(O)c2c1OC1=Cc3c(c(C)nn3-c3nc4ccccc4s3)C(=O)[C@@]12C | 
40.9% | CC(=O)c1c(O)c(C)c(O)c2c1OC1=Cc3c(c(C)nn3-c3ccc(C)nn3)C(=O)[C@@]12C | 
inactive | CC(=O)c1c(O)c(C)c(O)c2c1OC1=Cc3c(c(C)nn3S(=O)(=O)c3ccccc3)C(=O)[C@@]12C | 
32.8% | CC(=O)c1c(O)c(C)c(O)c2c1OC1=Cc3c(c(C)nn3-c3ccccc3C(=O)O)C(=O)[C@@]12C | 
17.1% | CC(=O)c1c(O)c(C)c(O)c2c1OC1=Cc3c(c(C)nn3-c3ccccn3)C(=O)[C@@]12C | 
inactive | CC(=O)c1c(O)c(C)c(O)c2c1OC1=CC(=O)/C(=C(/C)Nc3ccc4c(c3)ncn4C)C(=O)[C@@]12C | 
40.4% | CC(=O)c1c(O)c(C)c(O)c2c1OC1=Cc3c(c(C)nn3-c3cccc(C(=O)O)c3)C(=O)[C@@]12C | 

inhibition (Homo sapiens [1]) | SMILES | also measured
inactive | CC(=O)c1c(O)c(C)c(O)c2c1OC1=Cc3c(c(C)nn3S(=O)(=O)c3ccc(C)cc3)C(=O)[C@@]12C | 
25.3% | CC(=O)c1c(O)c(C)c(O)c2c1OC1=CC(=O)/C(=C(/C)Nc3ccc(C)cc3O)C(=O)[C@@]12C | 
inactive | CC(=O)c1c(O)c(C)c(O)c2c1OC1=CC(=O)/C(=C(/C)Nc3cc(C(C)C)c(O)cc3C)C(=O)[C@@]12C | 
26.9% | CC(=O)c1c(O)c(C)c(O)c2c1OC1=Cc3c(c(C)nn3-c3ccc(F)cc3)C(=O)[C@@]12C | 
28.7% | CC(=O)c1c(O)c(C)c(O)c2c1OC1=Cc3c(c(C)nn3-c3ccc(S(C)(=O)=O)cc3)C(=O)[C@@]12C | 
14.5% | CCOC(=O)c1ccc(-n2nc(C)c3c2C=C2Oc4c(C(C)=O)c(O)c(C)c(O)c4[C@@]2(C)C3=O)cc1 | 
46.8% | CC(=O)c1c(O)c(C)c(O)c2c1OC1=Cc3c(c(C)nn3-c3ccc(S(N)(=O)=O)cc3)C(=O)[C@@]12C | 
inactive | CC(=O)c1c(O)c(C)c(O)c2c1OC1=CC(=O)/C(=C(/C)Nc3cc(C(C)(C)C)c(O)c(C(C)(C)C)c3)C(=O)[C@@]12C | 
24% | COc1cccc(-n2nc(C)c3c2C=C2Oc4c(C(C)=O)c(O)c(C)c(O)c4[C@@]2(C)C3=O)c1 | 
22.3% | CC(=O)c1c(O)c(C)c(O)c2c1OC1=Cc3c(c(C)nn3-c3ccc(C(C)(C)C)cc3)C(=O)[C@@]12C | 
11.3% | CC(=O)c1c(O)c(C)c(O)c2c1OC1=CC(=O)/C(=C(/C)Nc3cccc(N(C)C)c3)C(=O)[C@@]12C | 
27.6% | CC(=O)c1c(O)c(C)c(O)c2c1OC1=CC(=O)/C(=C(/C)Nc3ccc4c(ccn4C)c3)C(=O)[C@@]12C | 
29.8% | CC(=O)c1c(O)c(C)c(O)c2c1OC1=Cc3c(c(C)nn3-c3cccnc3)C(=O)[C@@]12C | 
85.9% | O=c1c(O)c(-c2cc(O)c(O)c(O)c2)oc2cc(O)cc(O)c12 | 
9.3% | CC(=O)c1c(O)c(C)c(O)c2c1OC1=Cc3c(c(C)nn3-c3n[nH]c(=O)c4ccccc34)C(=O)[C@@]12C | 
8.5% | CC(=O)c1c(O)c(C)c(O)c2c1OC1=Cc3c(c(C)nn3-c3ccncc3)C(=O)[C@@]12C | 
47.6% | CC(=O)c1c(O)c(C)c(O)c2c1OC1=CC(=O)/C(=C(/C)N[C@@H](Cc3c[nH]c4ccccc34)C(=O)O)C(=O)[C@@]12C | 
48.1% | CC(=O)c1c(O)c(C)c(O)c2c1OC1=CC(=O)/C(=C(/C)Nc3ccc(N(C)C)cc3)C(=O)[C@@]12C | 
58.3% | CC(=O)c1c(O)c(C)c(O)c2c1OC1=CC(=O)/C(=C(/C)Nc3ccc(O)cn3)C(=O)[C@@]12C | inhibition (Homo sapiens [2]): inactive; inhibition (Homo sapiens [3]): Active
48.4% | CC(=O)c1c(O)c(C)c(O)c2c1OC1=CC(=O)/C(=C(/C)Nc3ccc(Cl)cc3O)C(=O)[C@@]12C | 
27.2% | COc1ccc(-n2nc(C)c3c2C=C2Oc4c(C(C)=O)c(O)c(C)c(O)c4[C@@]2(C)C3=O)cc1 | 
44.2% | CC(=O)c1c(O)c(C)c(O)c2c1OC1=CC(=O)/C(=C(/C)Nc3cnc(N)cn3)C(=O)[C@@]12C | 
inactive | CC(=O)c1c(O)c(C)c(O)c2c1OC1=CC(=O)/C(=C(/C)NCCCCCO)C(=O)[C@@]12C | 
39.2% | CC(=O)c1c(O)c(C)c(O)c2c1OC1=CC(=O)/C(=C(/C)Nc3ccc4[nH]ccc4c3)C(=O)[C@@]12C | 
7.7% | COc1ccc(-n2nc(C)c3c2C=C2Oc4c(C(C)=O)c(O)c(C)c(O)c4[C@@]2(C)C3=O)cn1 | 

SMILES | inhibition (Homo sapiens [1]) | also measured
CC(=O)c1c(O)c(C)c(O)c2c1OC1=CC(=O)/C(=C(/C)N[C@@H](Cc3ccccc3)C(=O)O)C(=O)[C@@]12C | inactive | 
